M5 ag: agonists of human muscarinic M5 receptor (CHRM5) | CHO-K1 hM5 cells, Fluo-8 calcium fluorescence; 0% DMSO wells, 100% maximal acetylcholine response | activation, % at 3 µM | 360,000 compounds, 0.19% hits | AID 624037;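 active means activation above the run's mean over test compounds plus 3 SD, cut at about 23% in these data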;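 further: signal is peak over basal fluorescence ratio across the kinetic read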
M5 antag: antagonists of human muscarinic M5 receptor (CHRM5). 360,000 compounds, 0.59% hits. AID 624040. CHO-hM5 cells, Fluo-8 calcium fluorescence, ACh EC80. inhibition, % at 3 µM;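 active means inhibition above a per-plate cutoff, the mean of that plate's test compounds plus 3 SD, cut at about 27% in these data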
M5 PAM: CHRM5 positive allosteric modulation | P08912 | CHO-K1 hM5, Fluo-8 calcium, ACh EC20 PAM; 0% = ACh EC20, 100% = ACh EC100 | activation, % at 3 µM | 360,000 compounds, 0.3% hits | AID 624038;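 active means activation above the run cutoff, the mean activation of all test compounds plus 3 SD, cut at about 18% in these data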
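System: CHO-K1 hM5 cells. Reagent: acetylcholine, EC20 level. Compound dosing: single dose, 3 µM nominal final test concentration. Timing: Post-acetylcholine fluorescence recording 140 s. Detection: Fluo-8 calcium fluorescence. Read-out: % activation, ACh-normalized. Benchmarks: ACh EC20 and EC100 wells. Repeats: singlicate, one well per test compound.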
M4 ag: agonists of human muscarinic M4 receptor (CHRM4); P08173; CHO-K1 hM4/Gqi5, Fluo-8 calcium fluorescence; vehicle 0%, full acetylcholine response 100%; activation, % at 3 µM; 360,000 compounds, 0.14% hits; AID 624127;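 active means activation above the run mean over all test wells plus 3 SD, cut at about 32% in these data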;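 further: peak over basal fluorescence ratio per well then scaled between controls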
Target sequence (P08173 whole entry, looked up): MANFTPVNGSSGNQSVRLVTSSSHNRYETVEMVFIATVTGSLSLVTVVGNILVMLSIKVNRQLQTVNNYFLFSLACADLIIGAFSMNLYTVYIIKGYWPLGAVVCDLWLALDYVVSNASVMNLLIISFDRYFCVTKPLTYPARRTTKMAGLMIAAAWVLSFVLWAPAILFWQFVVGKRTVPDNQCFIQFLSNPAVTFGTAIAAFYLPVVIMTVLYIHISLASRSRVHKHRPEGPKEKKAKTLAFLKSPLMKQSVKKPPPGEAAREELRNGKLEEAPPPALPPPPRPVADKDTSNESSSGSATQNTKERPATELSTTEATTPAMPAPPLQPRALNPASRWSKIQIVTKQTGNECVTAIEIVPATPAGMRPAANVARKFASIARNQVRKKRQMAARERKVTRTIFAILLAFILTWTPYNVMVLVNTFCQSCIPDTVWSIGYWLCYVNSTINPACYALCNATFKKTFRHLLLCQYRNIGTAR
CHRM4 antagonist: antagonists of human muscarinic M4 receptor (CHRM4); P08173; CHO-hM4 cells, ACh EC80, Fluo-8 calcium fluorescence; inhibition, % at 3 µM; 360,000 compounds, 0.73% hits; AID 624125;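 active means inhibition above its plate's cutoff, the mean inhibition of sample wells plus 3 SD, cut at about 27% in these data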
CHRM4 PAM: positive allosteric modulators of human muscarinic M4 receptor; P08173; 360,000 compounds, 0.4% hits; activation, % at 3 µM; CHO-K1 hM4/Gqi5, Fluo-8 calcium fluorescence, ACh EC20; 0% = ACh EC20, 100% = maximal ACh; AID 624126;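 active means activation above its plate's cutoff, the mean activation of sample wells plus 3 SD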
A number is an active result. Most compounds without a hit are left out; they make up all but 1.8% or so of the library.

For COc1ccccc1Nc1nc(N)nc(CN2CCN(Cc3ccccc3)CC2)n1 the results were M5 ag inactive, M5 antag inactive, M5 PAM inactive, M4 ag inactive, CHRM4 antagonist inactive and CHRM4 PAM inactive.
Screening CCN1/C(=C\c2ccc3cc(C)ccc3[n+]2CC)Sc2cc(C)c(C)cc21 returned M5 ag inactive, M5 antag 42.0, M5 PAM inactive, M4 ag inactive, CHRM4 antagonist inactive and CHRM4 PAM inactive.
For NC1=NC(=O)C(Cc2ccc(F)cc2)S1 (stereo not drawn) the results were M5 ag inactive, M5 antag inactive, M5 PAM inactive, M4 ag inactive, CHRM4 antagonist inactive and CHRM4 PAM inactive.
Screening O=[N+]([O-])c1ccccc1N/N=C/c1c[nH]c2ccccc12 returned M5 ag inactive, M5 antag inactive, M5 PAM inactive, M4 ag inactive, CHRM4 antagonist inactive and CHRM4 PAM inactive.
`O=C(COC(=O)C1COc2ccccc2O1)NC(=O)Nc1ccc2c(c1)OCCO2` (stereo not drawn) gave M5 ag inactive, M5 antag inactive, M5 PAM inactive, M4 ag inactive, CHRM4 antagonist inactive and CHRM4 PAM 23.
For Cc1c(NC(=O)c2ccc(-c3ccccc3)cc2)cccc1C(=O)O the results were M5 ag inactive, M5 antag inactive, M5 PAM inactive, M4 ag inactive, CHRM4 antagonist inactive and CHRM4 PAM inactive.
For COC(=O)CCCn1nc(NC(=O)COc2ccc(F)cc2)cc1C the results were M5 ag inactive, M5 antag inactive, M5 PAM inactive, M4 ag inactive, CHRM4 antagonist inactive and CHRM4 PAM inactive.
For O=S(=O)(c1cc(Cl)ccc1Cl)N1CC2CCCN2c2ccc(C(F)(F)F)cc21 (stereo not drawn) the results were M5 ag inactive, M5 antag inactive, M5 PAM inactive, M4 ag inactive, CHRM4 antagonist 44.5 and CHRM4 PAM inactive.
Screening Cn1c(N)c(-c2ccccc2)c2ccc([N+](=O)[O-])cc2c1=O returned M5 ag inactive, M5 antag inactive, M5 PAM inactive, M4 ag 55.9, CHRM4 antagonist inactive and CHRM4 PAM inactive.
For CC1=C(C(=O)NCc2ccc3c(c2)OCO3)C2(CCC(C)CC2)OC1=O (stereo not drawn) the results were M5 ag inactive, M5 antag inactive, M5 PAM inactive, M4 ag inactive, CHRM4 antagonist 60 and CHRM4 PAM inactive.
`CCN1CCCC1CNC(=O)c1cc([N+](=O)[O-])c(N(C)C)cc1OC` (stereo not drawn) gave M5 ag inactive, M5 antag inactive, M5 PAM inactive, M4 ag inactive, CHRM4 antagonist inactive and CHRM4 PAM inactive.
CCCCn1c(N)c(N(CCC(C)C)C(=O)COC(=O)c2ccc3ccccc3c2)c(=O)[nH]c1=O was read as M5 ag inactive, M5 antag inactive, M5 PAM inactive, M4 ag inactive, CHRM4 antagonist inactive and CHRM4 PAM 23.
`Nc1c(C(=O)NCc2ccccc2)nnn1Cc1ccccc1` gave M5 ag inactive, M5 antag inactive, M5 PAM inactive, M4 ag inactive, CHRM4 antagonist inactive and CHRM4 PAM inactive.
Screening CCC(=O)Nn1cnc2c(c1=O)C1(CCCCC1)Cc1ccccc1-2 returned M5 ag inactive, M5 antag inactive, M5 PAM 18.1, M4 ag inactive, CHRM4 antagonist inactive and CHRM4 PAM inactive.
CC(C)(C)OC(=O)CNC(=O)c1[nH]cnc1C(=O)NCCCCCNC(=O)OC(C)(C)C was read as M5 ag inactive, M5 antag 32.4, M5 PAM inactive, M4 ag 34.5, CHRM4 antagonist inactive and CHRM4 PAM inactive.
For CC(C)CC(=O)Nc1nnc(S(=O)(=O)N2c3ccccc3CC2C)s1 (stereo not drawn) the results were M5 ag inactive, M5 antag inactive, M5 PAM inactive, M4 ag inactive, CHRM4 antagonist inactive and CHRM4 PAM inactive.
Screening COc1ccc(C=O)cc1COc1ccccc1F returned M5 ag inactive, M5 antag inactive, M5 PAM inactive, M4 ag inactive, CHRM4 antagonist inactive and CHRM4 PAM 21.
For COC(=O)c1ccc(OCC2c3cc(OC)c(OC)cc3CCN2C(=O)c2ccco2)cc1 (stereo not drawn) the results were M5 ag inactive, M5 antag inactive, M5 PAM inactive, M4 ag inactive, CHRM4 antagonist 30 and CHRM4 PAM inactive.
Screening COc1cc(-c2cc(NC=O)c3ncc(-c4cccc(C(=O)N(C)C)c4)n3c2)cc(OC)c1OC returned M5 ag inactive, M5 antag inactive, M5 PAM inactive, M4 ag inactive, CHRM4 antagonist inactive and CHRM4 PAM inactive.
`Cc1ccnc(NS(=O)(=O)c2ccc(NC(=O)c3ccc(S(=O)(=O)N4CCCC4)cc3)cc2)n1` gave M5 ag inactive, M5 antag inactive, M5 PAM 19, M4 ag inactive, CHRM4 antagonist inactive and CHRM4 PAM inactive.
For CN(Cc1ccccc1F)c1cc2c(c3c1ccn3C)C1CCC2C1 (stereo not drawn) the results were M5 ag inactive, M5 antag inactive, M5 PAM inactive, M4 ag inactive, CHRM4 antagonist inactive and CHRM4 PAM inactive.
O=c1[nH]c2cc3c(cc2cc1CN(Cc1cccnc1)C(=S)NCc1ccco1)OCCO3 was read as M5 ag inactive, M5 antag inactive, M5 PAM inactive, M4 ag inactive, CHRM4 antagonist inactive and CHRM4 PAM inactive.
`N#Cc1ccc(OCC(=O)N/N=C2\CCc3ccccc32)cc1` gave M5 ag inactive, M5 antag inactive, M5 PAM 18.4, M4 ag inactive, CHRM4 antagonist inactive and CHRM4 PAM inactive.
Screening CC(C)CCNC(=O)C1CCC(CNS(=O)(=O)c2cccc3nsnc23)CC1 (stereo not drawn) returned M5 ag inactive, M5 antag inactive, M5 PAM inactive, M4 ag inactive, CHRM4 antagonist inactive and CHRM4 PAM inactive.
CCOC(=O)c1sc2nc(C)nc(NCc3cccnc3)c2c1C was read as M5 ag inactive, M5 antag inactive, M5 PAM inactive, M4 ag inactive, CHRM4 antagonist inactive and CHRM4 PAM inactive.
For Cc1ccc(-n2c(SCC(=O)Nc3ccc(Cl)cc3)nc(O)cc2=O)cc1 the results were M5 ag inactive, M5 antag 32, M5 PAM inactive, M4 ag inactive, CHRM4 antagonist inactive and CHRM4 PAM inactive.
CC1(C(=O)NC2CCCCC2)CCC(=O)N1C1CCN(Cc2ccccc2)CC1 (stereo not drawn) was read as M5 ag inactive, M5 antag inactive, M5 PAM inactive, M4 ag inactive, CHRM4 antagonist inactive and CHRM4 PAM inactive.
For COc1cccc(CN2CC(C(=O)NCCSc3nnnn3C)CCC2=O)c1 (stereo not drawn) the results were M5 ag inactive, M5 antag inactive, M5 PAM inactive, M4 ag inactive, CHRM4 antagonist inactive and CHRM4 PAM inactive.

Screens as filed in PubChem.
